Experimental data as given in publication PMC3738144 (British Journal of Cancer, 2013).

Experiments:
[1] = Plasma pharmacokinetics of lenvatinib, carboplatin and paclitaxel; type: in vivo; conditions: human
[2] = tested on: patients with stage IIIB/IV NSCLC; type: in vivo, human
[3] = tested on: patients with stage IIIB/IV NSCLC; assay: Safety assessment: adverse events graded by CTCAE version 3.0; type: in vivo, human
[4] = tested on: NSCLC (stage IIIB/IV) target lesions; assay: Antitumor activity by RECIST version 1.0; type: in vivo, human
Procedure, shortened: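 Chemotherapy-naïve stage IIIB/IV NSCLC patients (20–74 y, ECOG 0–1, ≥1 measurable lesion) took oral test compound continuously BID. […] Investigators assessed tumours by RECIST 1.0 every two cycles. PFS ran from treatment start to PD or death (Kaplan–Meier).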

[5] = tested on: plasma angiogenic proteins and cytokines; assay: Plasma biomarker; type: in vivo, human; conditions: median (minimum–maximum), lenvatinib with carboplatin/paclitaxel
[6] = 4 mg BID (n=22) with carboplatin/paclitaxel
[7] = 4 mg level (22 patients) with carboplatin/paclitaxel
[8] = 6 mg BID (n=6) with carboplatin/paclitaxel

SMILES: CC(=O)O[C@H]1C(=O)[C@@]2(C)[C@H]([C@H](OC(=O)c3ccccc3)[C@]3(O)C[C@H](OC(=O)[C@H](O)[C@@H](NC(=O)c4ccccc4)c4ccccc4)C(C)=C1C3(C)C)[C@]1(OC(C)=O)CO[C@@H]1C[C@@H]2O [Paclitaxel, reference compound]
- clearance ([1]; intravenous, CL, paclitaxel 200 mg m^−2, with lenvatinib 4 mg BID (n=6), mean±s.d.): 240 mL/min
- Vd ([1]; intravenous, Vss, paclitaxel 200 mg m^−2, with lenvatinib 4 mg BID (n=6), mean±s.d.): 69.1 ± 27.7 L
- half-life ([1]; intravenous, t1/2, paclitaxel 200 mg m^−2, with lenvatinib 4 mg BID (n=6), mean±s.d.): 6.65 ± 0.39 h

SMILES: COc1cc2nccc(Oc3ccc(NC(=O)NC4CC4)c(Cl)c3)c2cc1C(N)=O [lenvatinib, Lenvatinib]
- dose-limiting toxicities (DLTs) ([2]; 4 mg BID (n=6), dose-finding cohort): No DLTs
- maximum tolerated dose (MTD) of lenvatinib ([2]; oral, with carboplatin (AUC 6)/paclitaxel (200 mg m^−2) day 1 every 3 weeks, advanced NSCLC): 4 mg BID
- patients with a treatment-related serious AE ([3]; 4 mg BID): 7 n
- Anaemia Grade 3, treatment-related adverse event [3, 6]: 3 (14) n (%)
- Anaemia Grade 4, treatment-related adverse event [3, 6]: 0 n (%)
- Anal abscess Grade 3, treatment-related adverse event [3, 6]: 1 (5) n (%)
- Anal abscess Grade 4, treatment-related adverse event [3, 6]: 0 n (%)
- Decreased appetite Grade 3, treatment-related adverse event [3, 6]: 1 (5) n (%)
- Decreased appetite Grade 4, treatment-related adverse event [3, 6]: 0 n (%)
- Diarrhoea Grade 3, treatment-related adverse event [3, 6]: 1 (5) n (%)
- Diarrhoea Grade 4, treatment-related adverse event [3, 6]: 0 n (%)
- Febrile neutropenia Grade 3, treatment-related adverse event [3, 6]: 5 (23) n (%)
- Febrile neutropenia Grade 4, treatment-related adverse event [3, 6]: 0 n (%)
- Gingival infection Grade 3, treatment-related adverse event [3, 6]: 1 (5) n (%)
- Gingival infection Grade 4, treatment-related adverse event [3, 6]: 0 n (%)
- Hypertension Grade 3, treatment-related adverse event [3, 6]: 8 (36) n (%)
- Hypertension Grade 4, treatment-related adverse event [3, 6]: 0 n (%)
- Hypocalcemia Grade 3, treatment-related adverse event [3, 6]: 1 (5) n (%)
- Hypocalcemia Grade 4, treatment-related adverse event [3, 6]: 0 n (%)
- Hyponatremia Grade 3, treatment-related adverse event [3, 6]: 1 (5) n (%)
- Hyponatremia Grade 4, treatment-related adverse event [3, 6]: 0 n (%)
- Leukopenia Grade 3, treatment-related adverse event [3, 6]: 10 (46) n (%)
- Leukopenia Grade 4, treatment-related adverse event [3, 6]: 1 (5) n (%)
- Lymphopenia Grade 3, treatment-related adverse event [3, 6]: 1 (5) n (%)
- Lymphopenia Grade 4, treatment-related adverse event [3, 6]: 0 n (%)
- Nausea Grade 3, treatment-related adverse event [3, 6]: 1 (5) n (%)
- Nausea Grade 4, treatment-related adverse event [3, 6]: 0 n (%)
- Neurogenic bladder Grade 3, treatment-related adverse event [3, 6]: 1 (5) n (%)
- Neurogenic bladder Grade 4, treatment-related adverse event [3, 6]: 0 n (%)
- Neutropenia Grade 3, treatment-related adverse event [3, 6]: 0 n (%)
- Neutropenia Grade 4, treatment-related adverse event [3, 6]: 21 (95) n (%)
- Peripheral sensory neuropathy Grade 3, treatment-related adverse event [3, 6]: 1 (5) n (%)
- Peripheral sensory neuropathy Grade 4, treatment-related adverse event [3, 6]: 0 n (%)
- Pneumonia Grade 3, treatment-related adverse event [3, 6]: 1 (5) n (%)
- Pneumonia Grade 4, treatment-related adverse event [3, 6]: 0 n (%)
- Proteinuria Grade 3, treatment-related adverse event [3, 6]: 2 (9) n (%)
- Proteinuria Grade 4, treatment-related adverse event [3, 6]: 0 n (%)
- Pyelonephritis Grade 3, treatment-related adverse event [3, 6]: 1 (5) n (%)
- Pyelonephritis Grade 4, treatment-related adverse event [3, 6]: 0 n (%)
- Syncope Grade 3, treatment-related adverse event [3, 6]: 0 n (%)
- Syncope Grade 4, treatment-related adverse event [3, 6]: 0 n (%)
- Thrombocytopenia Grade 3, treatment-related adverse event [3, 6]: 4 (18) n (%)
- Thrombocytopenia Grade 4, treatment-related adverse event [3, 6]: 2 (9) n (%)
- Thrombosis Grade 3, treatment-related adverse event [3, 6]: 1 (5) n (%)
- Thrombosis Grade 4, treatment-related adverse event [3, 6]: 0 n (%)
- Vomiting Grade 3, treatment-related adverse event [3, 6]: 1 (5) n (%)
- Vomiting Grade 4, treatment-related adverse event [3, 6]: 0 n (%)
- Weight decreased Grade 3, treatment-related adverse event [3, 6]: 1 (5) n (%)
- Weight decreased Grade 4, treatment-related adverse event [3, 6]: 0 n (%)
- alopecia incidence (all grades) [3, 7]: 95%
- arthralgia incidence (all grades) [3, 7]: 95%
- grade 3 or 4 febrile neutropenia [3, 7]: 23%
- grade 3 or 4 hypertension [3, 7]: 36%
- grade 3 or 4 leukopenia [3, 7]: 50%
- grade 3 or 4 neutropenia [3, 7]: 95%
- grade 3 or 4 thrombocytopenia [3, 7]: 27%
- leukopenia incidence (all grades) [3, 7]: 95%
- neutropenia incidence (all grades) [3, 7]: 95%
- peripheral sensory neuropathy incidence (all grades) [3, 7]: 95%
- patients with a treatment-related serious AE ([3]; 6 mg BID): 2 n
- Anaemia Grade 3, treatment-related adverse event [3, 8]: 0 n (%)
- Anaemia Grade 4, treatment-related adverse event [3, 8]: 0 n (%)
- Anal abscess Grade 3, treatment-related adverse event [3, 8]: 0 n (%)
- Anal abscess Grade 4, treatment-related adverse event [3, 8]: 0 n (%)
- Decreased appetite Grade 3, treatment-related adverse event [3, 8]: 0 n (%)
- Decreased appetite Grade 4, treatment-related adverse event [3, 8]: 0 n (%)
- Diarrhoea Grade 3, treatment-related adverse event [3, 8]: 0 n (%)
- Diarrhoea Grade 4, treatment-related adverse event [3, 8]: 0 n (%)
- Febrile neutropenia Grade 3, treatment-related adverse event [3, 8]: 1 (17) n (%)
- Febrile neutropenia Grade 4, treatment-related adverse event [3, 8]: 0 n (%)
- Gingival infection Grade 3, treatment-related adverse event [3, 8]: 1 (17) n (%)
- Gingival infection Grade 4, treatment-related adverse event [3, 8]: 0 n (%)
- Hypertension Grade 3, treatment-related adverse event [3, 8]: 4 (67) n (%)
- Hypertension Grade 4, treatment-related adverse event [3, 8]: 0 n (%)
- Hypocalcemia Grade 3, treatment-related adverse event [3, 8]: 0 n (%)
- Hypocalcemia Grade 4, treatment-related adverse event [3, 8]: 0 n (%)
- Hyponatremia Grade 3, treatment-related adverse event [3, 8]: 0 n (%)
- Hyponatremia Grade 4, treatment-related adverse event [3, 8]: 0 n (%)
- Leukopenia Grade 3, treatment-related adverse event [3, 8]: 2 (33) n (%)
- Leukopenia Grade 4, treatment-related adverse event [3, 8]: 1 (17) n (%)
- Lymphopenia Grade 3, treatment-related adverse event [3, 8]: 0 n (%)
- Lymphopenia Grade 4, treatment-related adverse event [3, 8]: 0 n (%)
- Nausea Grade 3, treatment-related adverse event [3, 8]: 0 n (%)
- Nausea Grade 4, treatment-related adverse event [3, 8]: 0 n (%)
- Neurogenic bladder Grade 3, treatment-related adverse event [3, 8]: 0 n (%)
- Neurogenic bladder Grade 4, treatment-related adverse event [3, 8]: 0 n (%)
- Neutropenia Grade 3, treatment-related adverse event [3, 8]: 0 n (%)
- Neutropenia Grade 4, treatment-related adverse event [3, 8]: 5 (83) n (%)
- Peripheral sensory neuropathy Grade 3, treatment-related adverse event [3, 8]: 0 n (%)
- Peripheral sensory neuropathy Grade 4, treatment-related adverse event [3, 8]: 0 n (%)
- Pneumonia Grade 3, treatment-related adverse event [3, 8]: 2 (33) n (%)
- Pneumonia Grade 4, treatment-related adverse event [3, 8]: 0 n (%)
- Proteinuria Grade 3, treatment-related adverse event [3, 8]: 0 n (%)
- Proteinuria Grade 4, treatment-related adverse event [3, 8]: 0 n (%)
- Pyelonephritis Grade 3, treatment-related adverse event [3, 8]: 0 n (%)
- Pyelonephritis Grade 4, treatment-related adverse event [3, 8]: 0 n (%)
- Syncope Grade 3, treatment-related adverse event [3, 8]: 1 (17) n (%)
- Syncope Grade 4, treatment-related adverse event [3, 8]: 0 n (%)
- Thrombocytopenia Grade 3, treatment-related adverse event [3, 8]: 0 n (%)
- Thrombocytopenia Grade 4, treatment-related adverse event [3, 8]: 0 n (%)
- Thrombosis Grade 3, treatment-related adverse event [3, 8]: 0 n (%)
- Thrombosis Grade 4, treatment-related adverse event [3, 8]: 0 n (%)
- Vomiting Grade 3, treatment-related adverse event [3, 8]: 0 n (%)
- Vomiting Grade 4, treatment-related adverse event [3, 8]: 0 n (%)
- Weight decreased Grade 3, treatment-related adverse event [3, 8]: 0 n (%)
- Weight decreased Grade 4, treatment-related adverse event [3, 8]: 0 n (%)
- SAE febrile neutropenia ([3]; all 28 patients): 7%
- SAE pneumonia ([3]; all 28 patients): 7%
- deaths ([3]; all 28 patients): No deaths were reported
- patients with a treatment-related serious AE ([3]; all 28 patients (4 and 6 mg BID)): Nine
- changes in mean QT interval and QTcF ([3]; combination or maintenance therapy): no changes of clinical importance
- Cmax ([1]; oral, 4 mg): 97.5 ± 38.4 ng/mL
- Tmax ([1]; oral, 4 mg, tmax, lenvatinib in plasma, lenvatinib 4 mg BID (n=6) with carboplatin/paclitaxel, median (minimum–maximum)): 4.18 h
- Cmax ([1]; oral, 6 mg): 138 ± 35.3 ng/mL
- Tmax ([1]; oral, 6 mg, Median time of maximum concentration (tmax), lenvatinib, across 4 and 6 mg BID groups): 4.18 to 4.27 h
- AUC(0-t) ([1]; oral, 6 mg, mean AUC(0−t), lenvatinib, across 4 and 6 mg BID groups): 692 to 848 ng·h/mL
- Best response CR [4, 6]: 1 (5) n (%)
- Best response NE [4, 6]: 1 (5) n (%)
- Best response PD [4, 6]: 1 (5) n (%)
- Best response PR [4, 6]: 14 (64) n (%)
- Best response SD [4, 6]: 5 (23) n (%)
- ORR (CR+PR) [4, 6]: 15 (68) n (%)
- Median PFS ([4]; 4 mg BID groups with carboplatin/paclitaxel): 9.0 months
- Best response CR [4, 8]: 0 (0) n (%)
- Best response NE [4, 8]: 2 (33) n (%)
- Best response PD [4, 8]: 0 (0) n (%)
- Best response PR [4, 8]: 2 (33) n (%)
- Best response SD [4, 8]: 2 (33) n (%)
- ORR (CR+PR) [4, 8]: 2 (33) n (%)
- complete response ([4]; 22 patients at the 4 mg level): 5%
- partial response ([4]; 22 patients at the 4 mg level): 64%
- Best response CR ([4]; Total (n=28)): 1 (4) n (%)
- Best response NE ([4]; Total (n=28)): 3 (11) n (%)
- Best response PD ([4]; Total (n=28)): 1 (4) n (%)
- Best response PR ([4]; Total (n=28)): 16 (57) n (%)
- Best response SD ([4]; Total (n=28)): 7 (25) n (%)
- ORR (CR+PR) ([4]; Total (n=28)): 17 (61) n (%)
- Median PFS ([4]; total): 9.0 months
- median duration of response ([4]; total): 7.0 months
- FGF-2 plasma, observed value ([5]; Cycle 1 day 8 (n=26)): 17.2 (7–59) pg ml^−1
- G-CSF plasma, observed value ([5]; Cycle 1 day 8 (n=26)): 7.6 (3–27) pg ml^−1
- HGF plasma, observed value ([5]; Cycle 1 day 8 (n=26)): 244.0 (163–353) pg ml^−1
- PDGF-B plasma, observed value ([5]; Cycle 1 day 8 (n=26)): 237.9 (14–2849) pg ml^−1
- SCF plasma, observed value ([5]; Cycle 1 day 8 (n=26)): 101.0 (54–173) pg ml^−1
- FGF-2 plasma, observed value ([5]; Cycle 1 day 22 (n=26)): 16.0 (7–57) pg ml^−1
- G-CSF plasma, observed value ([5]; Cycle 1 day 22 (n=26)): 7.5 (2–17) pg ml^−1
- IL-8 plasma, observed value ([5]; Cycle 1 day 22 (n=26)): 4.4 (3–15) pg ml^−1
- SCF plasma, observed value ([5]; Cycle 1 day 22 (n=26)): 102.9 (43–184) pg ml^−1
- SDF1α plasma, observed value ([5]; Cycle 1 day 22 (n=26)): 76.9 (30–140) pg ml^−1
